CCR6 antagonist – CCR6 receptor antagonists, primary screen, cell-based, CHO-K1, luminescence, beta-arrestin, uHTS; CHO-K1 CCR6 PathHunter beta-arrestin, CCL20-stimulated; inhibition, % at 20 µM; actives 0.49% (n = 340,000); AID 493098, 2011;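 active means compounds whose inhibition of the agonist-driven luminescence signal at 20 µM reaches about 50%, limit read from the data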;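 further: cells stimulated with CCL20 at 14 nM final; plate controls were DMSO with CCL20 for no effect and DMSO without agonist for full effect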
Target sequence (P51684 whole entry, looked up): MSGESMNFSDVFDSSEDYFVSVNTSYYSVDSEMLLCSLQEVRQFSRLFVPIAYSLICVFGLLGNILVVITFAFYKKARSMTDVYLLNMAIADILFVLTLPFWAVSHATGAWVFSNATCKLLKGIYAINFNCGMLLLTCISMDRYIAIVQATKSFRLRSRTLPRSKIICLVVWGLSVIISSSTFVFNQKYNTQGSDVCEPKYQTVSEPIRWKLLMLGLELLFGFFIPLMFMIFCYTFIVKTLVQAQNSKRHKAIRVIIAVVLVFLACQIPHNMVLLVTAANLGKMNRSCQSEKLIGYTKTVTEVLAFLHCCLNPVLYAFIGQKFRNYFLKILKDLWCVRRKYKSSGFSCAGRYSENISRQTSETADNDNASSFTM
CXCR6 inh – CXCR6 receptor inhibitors, primary screen, cell-based, beta-arrestin, luminescence, CHO-K1 PathHunter, 1536-well | C-X-C chemokine receptor type 6 (Homo sapiens), O00574 | inhibition, % at 20 µM | actives 0.36% (n = 360,000); in the data active means inhibition above about 34%, passing the limit was not always enough;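 further: antagonist mode with CXCL16 agonist at 10 nM final; 0% = 10 nM CXCL16 with DMSO and 100% = unstimulated wells without agonist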
APJ agonist – agonists of human apelin receptor APJ, primary screen, CHO-K1 cells, PathHunter beta-arrestin, luminescence. P35414. 0% DMSO wells, 100% apelin. activation, % at 20 µM. actives 0.11% (n = 330,000). AID 2520, 2010;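 active means activation more than six SD over the plate average, tested at 20 µM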;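 further: 0% = DMSO alone and 100% = apelin-13 at 10 nM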
Target sequence (P35414 whole entry, looked up): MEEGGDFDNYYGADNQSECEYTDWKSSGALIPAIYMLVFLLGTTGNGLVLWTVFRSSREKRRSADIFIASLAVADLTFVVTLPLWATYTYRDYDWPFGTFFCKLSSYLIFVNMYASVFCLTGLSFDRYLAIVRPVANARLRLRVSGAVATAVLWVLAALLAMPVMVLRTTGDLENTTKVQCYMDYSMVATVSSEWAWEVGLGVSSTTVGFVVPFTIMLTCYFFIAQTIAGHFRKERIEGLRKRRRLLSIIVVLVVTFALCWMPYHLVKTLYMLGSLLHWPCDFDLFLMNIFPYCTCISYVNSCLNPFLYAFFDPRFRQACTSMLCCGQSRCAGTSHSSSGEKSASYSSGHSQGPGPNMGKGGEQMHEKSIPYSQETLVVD
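Material: CHO-K1 APJ beta-arrestin complementation cell line; Input: cell density 1000 per well; Incubation: compound stimulation 90 min at 25 °C, detection 60 min; Signal: luminescence from split beta-galactosidase complementation, Galacton Star/Emerald II substrate; Controls: DMSO-only wells as negative, 10 nM Apelin-13 as positive control.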
APJ antagonist – antagonists of human apelin receptor APJ, primary screen, CHO-K1 cells, beta-arrestin complementation, luminescence. P35414. inhibition, % at 20 µM. actives 0.32% (n = 330,000). AID 2521, 2010;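 active means inhibition above about 40% at 20 µM, limit read from the data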;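 further: cells challenged with 10 nM apelin-13 agonist together with compound; plate controls were apelin-13 plus DMSO wells for no effect and DMSO wells lacking apelin-13 for full effect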
H9c2 TAG inh – inhibitors of triacylglycerol accumulation, primary screen, cell-based, uHTS, fluorescence, H9c2 | H9c2 cells, Nile Red lipid (TAG) fluorescence; cells loaded with 200 µM oleic acid | inhibition, % at 12.5 µM | actives 0.66% (n = 230,000) | AID 651582, 2012;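 active means pattern-corrected inhibition of lipid staining of at least 50% with the nuclear-stain viability signal not falling by more than 50%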;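 further: 0% = DMSO wells and 100% = triacsin C control wells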
EBI2 block – EBI2 receptor antagonists, beta-arrestin recruitment, primary screen, cell-based, luminescence, 7a,25-OHC stimulation, uHTS; 7a,25-OHC stimulated; inhibition, % at 5 µM; actives 0.81% (n = 360,000); AID 651636, 2012; in the data active means inhibition above about 38%;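 further: enzyme fragment complementation signal reports receptor beta-arrestin coupling in cells; 0% = agonist plus DMSO wells and 100% = wells without agonist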
EBI2 antag conf – EBI2 antagonist hit retest, beta-arrestin, confirmation, cell-based, single concentration, luminescence, 7a,25-OHC stimulation; AID 651997, 2013; actives 29% (n = 2,400); shares compounds with EBI2 block; 7a,25-OHC antagonism; inhibition, % at 5 µM;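 active means inhibition of at least 50%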
EBI2 agonist – EBI2 agonist activity of antagonist hits, confirmation, counter-screen for EBI2 antagonist project, cell-based, single concentration, agonist mode, luminescence; shares compounds with EBI2 block; EBI2-expressing cells, 60 min; 0% vehicle, 100% 7α,25-dihydroxycholesterol control; activation, % at 5 µM; 2,400 tested, under 10 active;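 active means activation of at least 50%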
bGal cs – E. coli beta-galactosidase enzyme inhibition, confirmation, counter-screen for EBI2 antagonist project, biochemical, luminescence, single concentration; actives 1% (n = 2,400); inhibition, % at 5 µM; purified beta-galactosidase, luminescent Galacton Star, 15 min; shares compounds with EBI2 block; AID 652176, 2013;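 active means replicate-average signal at least 3 plate SD below neutral wells, shown as high inhibition, flagging enzyme-inhibiting false positives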;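 further: 0% = DMSO wells with enzyme and 100% = wells lacking enzyme; higher means stronger loss of beta-gal luminescence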
An asterisk follows results filed as active; . = not tested or not shown. Compounds with a hit are over-represented: about 1.9% of the library has one in this group of screens.

SMILES | CCR6 antagonist | CXCR6 inh | APJ agonist | APJ antagonist | H9c2 TAG inh | EBI2 block | EBI2 antag conf | EBI2 agonist | bGal cs
COc1ccc(-c2cc(C(=O)N3CCN(S(=O)(=O)c4ccc(C)cc4)CC3)[nH]n2)cc1 | 3.3 | -0.2 | 1.3 | 2.0 | 1.5 | 53.2* | 49.0 | -0.8 | -12.9
Cc1ccc(C)c(S(=O)(=O)N2CCN(C(=O)CCC(=O)c3cc(C)sc3C)CC2)c1 | 10.3 | -2.4 | -3.9 | -0.8 | -11.1 | 78.2* | 50.8* | 4.3 | 2.7
Cc1ccc(-c2cc3nc(-c4ccccc4)cc(NCCCO)n3n2)cc1 | . | 5.5 | . | . | 46.3 | 47.1* | 35.5 | -0.5 | -10.5
Cc1ccc2oc(=O)c3cnn(CC(=O)N(CCC(C)C)Cc4ccco4)c3c2c1 | 6.5 | 3.2 | 3.1 | 2.8 | 1.7 | 86.5* | 76.2* | 1.7 | -1.8
CCN(CC(=O)NCc1ccc(Cl)cc1)C(=O)/C=C/c1ccc(C#N)cc1 | 10.4 | -1.5 | 0.1 | 9.2 | . | 51.1* | 33.9 | 0.4 | 6.9
CN(CC(=O)Nc1ccc(F)cc1[N+](=O)[O-])C1CCS(=O)(=O)C1 (centres undefined) | -5.4 | -3.7 | 0.0 | -3.7 | -8.4 | -11.7 | . | . | .
CCOC(=O)/C(C#N)=N/Nc1c(C)n(C)n(-c2ccccc2)c1=O | 17.2 | 11.1 | -1.3 | 12.8 | . | 7.9 | . | . | .
COc1cc(-c2nnc(SCc3ccccc3Cl)o2)cc(OC)c1OC | 17.9 | 5.1 | -2.8 | 28.2 | -4.6 | 36.5 | . | . | .
O=C(Nc1ccccc1SC(=O)c1ccccc1)c1ccccc1 | . | -12.3 | . | . | 4.3 | 10.8 | . | . | .
COc1ccccc1NC(=O)/C(C#N)=C/c1c(C)nn(-c2ccc(F)cc2)c1Cl | -2.1 | -0.8 | 4.1 | -8.8 | -6.0 | 43.0 | . | . | .
O=C(CCNc1ccc(F)cc1)c1cc2ccccc2o1 | 5.3 | -1.2 | -1.4 | -17.3 | 5.5 | 1.6 | . | . | .
O=C1c2ccccc2C(c2nnnn2Cc2ccccc2)N1Cc1ccco1 (centres undefined) | . | -5.9 | . | . | . | -5.0 | . | . | .
CC1(C(=O)Nc2cnc3ccccc3c2)CCN1C(=O)CC(c1ccccc1)c1ccccc1 (centres undefined) | . | 11.1 | . | . | 5.7 | 74.9* | 55.0* | -0.8 | -4.4
COc1cc(C=Cc2nnc3c4ccccc4cnn23)cc(OC)c1OC | . | 18.9 | . | . | 5.0 | 1.4 | . | . | .
CCCCOC(=O)c1ccc(NC(=O)CSC2=Nc3ccccc3C3CC=NN23)cc1 (centres undefined) | 15.3 | 12.2 | -1.6 | -5.3 | . | 58.5* | 16.5 | 0.0 | 8.7
COC(=O)c1[nH]c2cc(OC)ccc2c1NC(=O)CN1CCN(c2cccc(C)c2)C(C)C1 (centres undefined) | 10.4 | 6.9 | -7.5 | -10.0 | -26.4 | 72.5* | 69.7* | -1.5 | -7.3
NC(=S)N/N=C/c1ccc(C(F)(F)F)cc1 | -5.7 | 2.1 | 1.8 | 1.6 | . | -0.8 | . | . | .
COc1ccccc1N1CCN(C(=O)c2cc3cc(Cl)ccc3[nH]2)CC1 | -12.3 | -8.5 | 1.9 | -12.3 | . | 89.4* | 72.8* | 0.1 | -9.8
COc1ccccc1Nc1ccc(C(=O)NC2CCCCC2)cn1 | 14.7 | -1.6 | -6.0 | -3.7 | . | 9.6 | . | . | .
CCCC(=O)c1ccc(N2CCN(C(=O)c3ccccc3)CC2)c(F)c1 | 7.8 | -11.5 | -3.9 | -0.9 | -8.6 | -0.6 | . | . | .
COc1ccc(C(=O)N2CCN(S(=O)(=O)c3ccc(Br)cc3)CC2)cc1 | 9.2 | -6.4 | -3.1 | -8.0 | -7.6 | 52.2* | 27.6 | 1.3 | 8.6
COc1ccc(-c2c(C#Cc3ccsc3)c3cc(-c4ccc(OC)nc4)ccc3n2C)cc1 | 0.5 | -2.5 | 0.2 | 19.3 | 29.1 | -4.3 | . | . | .
CC(NCC(O)COc1ccc2ccccc2c1)c1ccccc1 (centres undefined) | 0.6 | -9.8 | 1.7 | 17.6 | . | 46.2* | 18.1 | 0.4 | -5.8
CC(C)(C)CNC(=O)c1cccc2c1C(=O)c1ccc(N3CCCC3)cc1S2(=O)=O | -2.5 | -4.7 | -0.6 | 1.4 | . | 53.7* | 60.6* | 1.3 | -7.3
Cc1cc(Nc2ccccc2C(=O)O)n2ncnc2n1 | . | -2.0 | . | . | 9.1 | 3.3 | . | . | .
SMILES | CCR6 antagonist | CXCR6 inh | APJ agonist | APJ antagonist | H9c2 TAG inh | EBI2 block | EBI2 antag conf | EBI2 agonist | bGal cs
COc1cc(S(=O)(=O)N2CCCCC2)ccc1NC(=O)c1ccccc1Cl | 22.8 | 1.5 | 0.7 | 8.8 | . | 6.2 | . | . | .
Cc1cc(NC(=O)c2cccs2)n(-c2nc3ccccc3[nH]2)n1 | 48.6 | 30.1 | -6.4 | 34.1 | 49.1 | 16.7 | . | . | .
O=C(Cn1ncc2c(=O)oc3ccccc3c21)N(Cc1ccco1)C1CCCCC1 | 3.2 | 0.0 | -0.6 | 7.6 | 1.4 | 55.6* | 29.4 | 0.5 | 8.9
CCN(CC(=O)Nc1c(F)cccc1F)C(=O)CCc1nc2sc3c(c2c(=O)[nH]1)CCCC3 | -5.3 | 13.5 | 7.0 | 11.8 | 7.2 | 5.4 | . | . | .
CCN(CC(=O)NCc1ccc(Cl)cc1)C(=O)/C=C/c1ccccc1 | 10.3 | -4.4 | -3.7 | 10.8 | . | 76.2* | 34.0 | 1.2 | 0.0
CCCCOC(=O)C(C#N)c1nc2ccccc2nc1N1CCN(Cc2ccc3c(c2)OCO3)CC1 (centres undefined) | 17.3 | 25.4 | -6.5 | 8.7 | -8.9 | 45.9* | 17.7 | -2.0 | -3.1
CN(C)CCNc1ccc(CO)c2sc3ccc(O)cc3c(=O)c12 | 28.1 | 21.0 | . | . | 112.1 | -3.4 | . | . | .
CN(CC(=O)Nc1ccc(Cl)cc1)C(=O)c1cccc(S(=O)(=O)N2CCN(Cc3ccccc3)CC2)c1 | 10.7 | -9.7 | 12.8 | -7.8 | -55.2 | 61.9* | 31.5 | -1.6 | -11.9
CCOc1ccc(-n2c(-c3ccco3)nc3c(cnn3-c3ccc(C)cc3)c2=O)cc1 | 6.4 | 9.5 | -0.8 | -8.4 | -37.3 | 46.8* | 18.9 | 0.5 | 5.8
COc1ccc(C(=O)C(=O)N2CCC(c3ccccc3)CC2)cn1 | . | . | . | . | . | 42.9* | 23.3 | 0.8 | 5.7
Cc1ccc2oc(=O)c3cnn(CC(=O)Nc4cc(-c5cccc(F)c5)no4)c3c2c1 | 8.1 | 2.2 | -2.3 | 24.4 | -2.4 | 2.0 | . | . | .

Screening results as filed in PubChem.
